Hits are enriched below; roughly 0.95% of the tested compounds scored in any of these assays.
HNF4A DNA FP – change in binding of human HNF4 alpha to DNA. P41235. HNF4a-FITC DNA binding, fluorescence polarization, 1 h. activity change, % at 10 µM. hit rate 0.3% among 360,000. AID 1224865; in the data active = activity change above about 30%, passing the limit was not always enough
CSN inh – inhibitors of human CSN-mediated cullin deneddylation; Q92905; Purified CSN, SCF-Nedd8-OG deneddylation, fluorescence polarization; inhibition, % at 12.5 µM; hit rate 0.38% among 360,000; AID 651999;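 active = pattern-corrected inhibition above about 35%, with an unprinted fluorescence ratio check between 0.5 and 1.5, limit read from the data, passing the limit was not always enough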;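 note: 0% = enzyme with substrate and 100% = substrate without enzyme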
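Schedule: reaction 90 min, room temperature / Assay system: HEK293T-derived human Csn5 enzyme / Input: Csn5 at 0.24 nM final / Measure: inhibition of Csn5 cleavage, % / Control set: substrate-only high control, full reaction low control / Technique: fluorescence polarization of the substrate / Buffer or medium: Tris/NaCl/DTT buffer, pH 7.5 / Reagent: SCFSkp2-Nedd8OG substrate at 10 nM final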
ASAP1 GAP inh – ASAP1 ArfGAP inhibition. AID 624377. hit rate 0.19% among 360,000. Q9ULH1. ASAP1-stimulated ARF1 GTP hydrolysis, GDP FP detection. inhibition, % at 16.5 µM; in the data active = inhibition above about 25%;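 note: 0% = vehicle with enzyme and substrate and 100% = no enzyme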
Target sequence (Q9ULH1 325-724 limits assumed): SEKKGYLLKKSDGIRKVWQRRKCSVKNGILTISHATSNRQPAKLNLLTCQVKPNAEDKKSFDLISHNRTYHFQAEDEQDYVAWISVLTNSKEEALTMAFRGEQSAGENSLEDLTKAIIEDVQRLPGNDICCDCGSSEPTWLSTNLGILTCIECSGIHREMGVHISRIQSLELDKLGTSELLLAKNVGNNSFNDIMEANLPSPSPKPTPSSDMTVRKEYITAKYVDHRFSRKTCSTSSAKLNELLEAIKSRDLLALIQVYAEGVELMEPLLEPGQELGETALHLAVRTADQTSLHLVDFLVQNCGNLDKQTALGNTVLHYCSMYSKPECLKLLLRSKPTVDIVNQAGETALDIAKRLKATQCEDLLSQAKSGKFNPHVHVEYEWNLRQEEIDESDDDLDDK
ARFGAP1 inhibitor – inhibitors of rat ARFGAP1 | inhibition, % at 16.5 µM | Arfgap1-stimulated ARF1 GTP hydrolysis, GDP FP detection | hit rate 0.26% among 360,000 | AID 651572;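 active = inhibition above a per-plate limit, mean inhibition of low control wells plus 3 SD, cut at about 25% in these data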;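 note: 0% = DMSO wells with enzyme and 100% = wells lacking Arfgap1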
Target sequence (Q62848 1-136 limits assumed): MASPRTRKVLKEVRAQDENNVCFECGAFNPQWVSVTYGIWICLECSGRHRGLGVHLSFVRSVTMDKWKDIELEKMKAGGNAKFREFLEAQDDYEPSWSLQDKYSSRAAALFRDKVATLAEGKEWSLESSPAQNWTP
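Assay system: Rat Arfgap1 GAP domain (His6, aa 1-136), purified enzyme | Buffer or medium: HEPES 25 mM pH 7.5, NaCl 150 mM, MgCl2, DTT | Schedule: GTP hydrolysis reaction 2 h at 25 °C | Signal: FP of antibody-bound GDP Alexa 633 tracer, ex 620/em 688 nm | Measure: Percent inhibition of Arfgap1-stimulated GTP hydrolysis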
Numbers without * were called inactive.

`O=C(N[C@H](c1cccc(Br)c1)[C@@H]1CCCC=C1c1ccccc1)C(F)(F)F` gave ASAP1 GAP inh 2 and ARFGAP1 inhibitor 5.
`Cn1c(=O)c2[nH]c(CCCCCCCc3nc4ccccc4[nH]3)nc2n(C)c1=O` gave HNF4A DNA FP 6, CSN inh -2, ASAP1 GAP inh -17 and ARFGAP1 inhibitor 4.
Cc1cc2nc(-c3cccc(Cl)c3)c(Cc3cccc(Cl)c3)n2c(C)c1Br was read as HNF4A DNA FP 6, CSN inh 7, ASAP1 GAP inh 1 and ARFGAP1 inhibitor 1.
`COc1cc2c(cc1OC)CN(c1nc(-c3cccnc3)nc3ccccc13)CC2` gave HNF4A DNA FP 5, CSN inh 37*, ASAP1 GAP inh 16 and ARFGAP1 inhibitor 1.
Nc1c(-c2ccccc2)nc2ncccn12 was read as HNF4A DNA FP -1, CSN inh -3, ASAP1 GAP inh 2 and ARFGAP1 inhibitor -2.
`CCc1nc2ccccc2c(C(=O)OCC(=O)N(CCOC)c2c(N)n(Cc3ccccc3)c(=O)[nH]c2=O)c1C` gave HNF4A DNA FP -1, CSN inh active, ASAP1 GAP inh 11 and ARFGAP1 inhibitor -8.
COc1cc(/C=C2\CCC(C)C3=C(c4cc(OC)c(OC)c(OC)c4)C(C#N)=C(N)OC32)cc(OC)c1OC (stereo not drawn) was read as HNF4A DNA FP 78*, CSN inh 75, ASAP1 GAP inh 3 and ARFGAP1 inhibitor -5.
Screening COc1ccc(/C=N/n2cnc3c([nH]c4ccc(C)cc43)c2=O)cc1CN1CCCC1 returned HNF4A DNA FP 7, CSN inh 6, ASAP1 GAP inh 10 and ARFGAP1 inhibitor -2.
Clc1cccc(-c2nc3ccc(Br)cn3c2Cc2ccsc2)c1 was read as HNF4A DNA FP 35*, CSN inh 1, ASAP1 GAP inh -2 and ARFGAP1 inhibitor 4.
For COc1ccccc1/C=N/NC(=O)CN(C1=NS(=O)(=O)c2ccccc21)c1ccccc1 the results were HNF4A DNA FP 0, CSN inh -5, ASAP1 GAP inh 8 and ARFGAP1 inhibitor 40*.
For CCCC(C(=O)Nc1ccc(S(=O)(=O)Nc2ncccn2)cc1)c1ccccc1 (stereo not drawn) the results were HNF4A DNA FP 34*, CSN inh 0, ASAP1 GAP inh -5 and ARFGAP1 inhibitor -17.
O=c1oc2ccc(Cl)cc2nc1/C=C(\O)c1cccs1 was read as HNF4A DNA FP 54*, CSN inh 8, ASAP1 GAP inh -10 and ARFGAP1 inhibitor 9.
For Cc1cc(C(=O)N/N=C/c2ccc(-c3ccc([N+](=O)[O-])cc3Cl)o2)n[nH]1 the results were HNF4A DNA FP 4, CSN inh 46*, ASAP1 GAP inh 9 and ARFGAP1 inhibitor -2.
Screening CCOc1cc(CNc2ccc(O)cc2)ccc1OCc1ccc(Cl)cc1Cl returned HNF4A DNA FP -1 and CSN inh 44*.
For COCCNc1cc(N)c([N+](=O)[O-])cc1[N+](=O)[O-] the results were HNF4A DNA FP 45*, CSN inh -2, ASAP1 GAP inh 4 and ARFGAP1 inhibitor 13.
Screening Cc1ccc(C(c2ccc(C)c(C)c2)C(O)C2OC(=O)C(O)C2O)cc1C (stereo not drawn) returned HNF4A DNA FP -3, CSN inh -3, ASAP1 GAP inh -8 and ARFGAP1 inhibitor 0.
Screening COc1ccc2[nH]c3c4c(ccc3c2c1)C(=O)C=CC4=O returned HNF4A DNA FP 46*, CSN inh 5, ASAP1 GAP inh 2 and ARFGAP1 inhibitor 3.
For CC(C)c1[nH]nc2c1C(c1ccccc1)N(c1ccccc1)C2=O (stereo not drawn) the results were ASAP1 GAP inh 6 and ARFGAP1 inhibitor 3.
COc1ccc(C(=O)NC(NC(=O)c2ccc(OC)c(OC)c2)c2ccccc2F)cc1OC was read as HNF4A DNA FP 45*, CSN inh 2, ASAP1 GAP inh 10 and ARFGAP1 inhibitor 8.
Screening Cc1ccccc1S(=O)(=O)NC(=O)C1(C)CCN1C(=O)C(C)(C)c1ccccc1 (stereo not drawn) returned HNF4A DNA FP 39*, CSN inh 1, ASAP1 GAP inh 17 and ARFGAP1 inhibitor -2.
COC(=O)c1cccc(Nc2cc(C)nc(-c3ccccc3O)n2)c1 was read as HNF4A DNA FP 1, CSN inh -2, ASAP1 GAP inh 11 and ARFGAP1 inhibitor 8.
CCOC(=O)c1cnc(-n2cc(C)cn2)nc1NCc1ccc2c(c1)OCO2 was read as HNF4A DNA FP 48*, CSN inh 11, ASAP1 GAP inh 5 and ARFGAP1 inhibitor 13.
`CCOc1ccc(NC(=O)C/C(C)=N/NC(=O)c2cnccn2)cc1` gave HNF4A DNA FP 1, CSN inh -2, ASAP1 GAP inh -4 and ARFGAP1 inhibitor -13.
Screening CCNc1ccc(Br)cc(C(=O)/C=C/c2c(Cl)cccc2Cl)c1=O returned HNF4A DNA FP 3 and CSN inh 37*.
For O=C(COc1ccc([N+](=O)[O-])cc1)NC(C(=O)O)C(O)c1cccc([N+](=O)[O-])c1 (stereo not drawn) the results were HNF4A DNA FP 8, CSN inh 53*, ASAP1 GAP inh 5 and ARFGAP1 inhibitor -10.
COCCN(Cc1ccc(C)cc1)C(=O)[C@@H](Cc1ccccc1)NC(=O)[C@H]1O[C@@H](n2ccc(=O)[nH]c2=O)[C@H](O)[C@@H]1O was read as ASAP1 GAP inh -11 and ARFGAP1 inhibitor 0.
Screening COc1cc(/C=C2/SC(=S)N(Cc3ccccc3)C2=O)ccc1OCC(=O)O returned HNF4A DNA FP 8, CSN inh 11, ASAP1 GAP inh 4 and ARFGAP1 inhibitor -8.
For O=c1cc(Cl)[nH]c(=O)n1CCNc1ncc(C(F)(F)F)cc1Cl the results were HNF4A DNA FP 50*, CSN inh 37*, ASAP1 GAP inh 13 and ARFGAP1 inhibitor 4.
For O=c1/c(=C\c2ccc(O)cc2)sc2n1C(c1ccccc1)C(c1ccccc1)=NN=2 (stereo not drawn) the results were HNF4A DNA FP 41*, CSN inh 31, ASAP1 GAP inh -1 and ARFGAP1 inhibitor 6.
For CCN(CC)C(=O)Cn1c(C)c(/C=C/c2cc[n+](C)cc2)c2ccccc21 the results were HNF4A DNA FP 158, CSN inh 99*, ASAP1 GAP inh 8 and ARFGAP1 inhibitor 2.
`Cc1cc(C)c(S(=O)(=O)/N=C2\C=C(Nc3ccc(C(=O)O)cc3)C(=O)c3ccccc32)c(C)c1` gave HNF4A DNA FP -1, CSN inh 16, ASAP1 GAP inh 21 and ARFGAP1 inhibitor -1.
For S=c1[nH]ncn1/N=C/c1ccccc1 the results were HNF4A DNA FP 44*, CSN inh 1, ASAP1 GAP inh -3 and ARFGAP1 inhibitor -8.
Screening Oc1ccc(/C=N/Nc2cc(N3CCOCC3)nc(N3CCOCC3)n2)cc1 returned HNF4A DNA FP -1, CSN inh 6, ASAP1 GAP inh 1 and ARFGAP1 inhibitor -8.
`Cc1ccc(S(=O)(=O)N2C[C@H]3[C@H]4C(=O)N(c5ccccc5)C(=O)[C@H]4CC(=O)[C@H]3[C@@H]2c2ccccc2F)cc1` gave HNF4A DNA FP -4, CSN inh 111*, ASAP1 GAP inh 2 and ARFGAP1 inhibitor -6.
For Cc1ccc2cc(CCNC(=O)C(C)C)c(=O)[nH]c2c1C the results were HNF4A DNA FP 0, CSN inh 2, ASAP1 GAP inh 6 and ARFGAP1 inhibitor 2.

Source: PubChem (several laboratories)
